Consider four compounds from ChEMBL document CHEMBL3044840, “Antifungal activities of metabolites produced by a termite-associated Streptomyces canus BYB02” (J Agric Food Chem, 2013).

Test [1] relates to Pyricularia grisea. The test is described as follows: Antifungal activity against Magnaporthe grisea in fourth-leaf stage of rice plant assessed as preventive efficacy at 100 ug/ml after 11 days relative to control. It is filed as functional.
A further test concerns Cytospora mali. The test is described as follows: Antifungal activity against Valsa mali assessed as inhibition of mycelial growth. It is filed as functional, organism-based. In short, it runs like this:
(§1)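 Mycelial growth on potato dextrose agar in 9 cm dishes containing serial concentrations of sample, dissolved in aqueous 1% DMSO/4% Tween-80. Mycelium inoculated at plate centre and incubated in the dark at 28 °C until control growth reached the dish edge. Inhibition (%) = (1 − Da/Db) × 100 from growth-zone diameters. IC50 by probit analysis. Cycloheximide as positive control. Run in triplicate.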

In a further test the test system is Rhizoctonia solani. The test is described as follows: Antifungal activity against Rhizoctonia solani assessed as inhibition of mycelial growth. The format is functional, organism-based. In short, it runs like this:
as §1

The subject of another test is Fusarium graminearum. The test is described as follows: Antifungal activity against Fusarium graminearum assessed as inhibition of mycelial growth. The format is functional, organism-based. In short, it runs like this: (§2)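 Poisoned-food assay. Serial concentrations in aqueous 1% DMSO/4% Tween-80 were mixed into molten potato dextrose agar. Mycelium was inoculated at the plate centre and incubated in the dark at 28 °C until control growth reached the dish edge. Inhibition % = (1 − Da/Db) × 100 from colony diameters. IC50 by probit analysis; run in triplicate.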

In test [2] the test system is Pyricularia grisea. The test is described as follows: Antifungal activity against Magnaporthe grisea assessed as inhibition of mycelial growth. The format is functional, organism-based. The procedure, abridged: as §2
The test system of a further test is Dothiorella gregaria. The test is described as follows: Antifungal activity against Dothiorella gregaria assessed as inhibition of mycelial growth. The format is functional, organism-based. In short, it runs like this:
as §1

In test [3] the test system is Fusarium oxysporum f. sp. cucumerinum. The test is described as follows: Antifungal activity against Fusarium oxysporum f. sp. cucumerinum assessed as inhibition of mycelial growth. The format is functional, organism-based. In short, it runs like this: as §1
In test [4] the test system is Pyricularia grisea. The test is described as follows: Antifungal activity against Magnaporthe grisea in fourth-leaf stage of rice plant assessed as curative efficacy at 100 ug/ml after 11 days relative to control. The format is functional.
In test [5] the test system is Pyricularia grisea. The test is described as follows: Antifungal activity against Magnaporthe grisea assessed as inhibition of spore germination after 12 hr by light microscopic analysis. The format is functional, organism-based. In short, it runs like this:
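M. oryzae spores were taken from 7-day oatmeal–tomato agar cultures. 50 μL of compound in 1% DMSO/4% Tween-80 was mixed with 50 μL spore suspension (2.5 × 10^5 spores). 40 μL drops went on slides, in triplicate. Slides were kept in a moist chamber at 28 °C for 12 h. About 100 spores per replicate were scored; IC50 by probit analysis.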

Values after ≈ are worked out from the molar mass of the structure shown. Bounds are passed on as bounds.

On to `COC(=O)Nc1nc2ccccc2[nH]1` [CARBENDAZIM], for which, in the test with Pyricularia grisea [1], the Activity turned out to be 58.7%.

`C[C@@H]1C[C@@H]([C@H](O)CC2CC(=O)NC(=O)C2)C(=O)[C@@H](C)C1` [CYCLOHEXIMIDE]: the IC50 in the test with Cytospora mali was 0.3 µg/mL (≈ 1.07 µM); in the test with Rhizoctonia solani, 0.3 µg/mL (≈ 1.07 µM); in the test on Fusarium graminearum, 3.3 µg/mL (≈ 11.7 µM); with Pyricularia grisea [2], 2.3 µg/mL (≈ 8.17 µM); with Dothiorella gregaria, 0.9 µg/mL (≈ 3.2 µM); in [3], 4.9 µg/mL (≈ 17.4 µM).

As to `Cc1cc(O)c2c3c4c(cc(O)c13)C(C)(C)C(=O)c1c(O)cc(O)c(c1-4)C2=O` [HELIOMYCIN], the IC50 is 1.1 µg/mL (≈ 2.92 µM) in the test on Cytospora mali; over 100 µg/mL in the test with Rhizoctonia solani; over 100 µg/mL in the test with Fusarium graminearum; 3.8 µg/mL (≈ 10.1 µM) in the test on Pyricularia grisea [2]; over 100 µg/mL in the test with Dothiorella gregaria; over 100 µg/mL in test [3]. Besides, the IC50 with Pyricularia grisea [5] was 5.55 µg/mL (≈ 14.7 µM). For the same compound, the Activity with Pyricularia grisea [4] was under 25%; in the test with Pyricularia grisea [1], 66.8%.

For `Cc1cc(O)cc2cc3c(c(O)c12)C(=O)c1c(O)cc(O)cc1C3=O` [TETRACENOMYCIN D], the IC50 in the test with Cytospora mali and with Pyricularia grisea [2] was over 25 µg/mL each time.
